Experimental findings from ChEMBL document CHEMBL1777695, “Design and synthesis of pironetin analogues with simplified structure and study of their interactions with microtubules” (Eur J Med Chem, 2011) are described below.

SMILES strings stand for the structures. The source made the active and inactive calls. No cut-off for these calls is given here. A value given as a limit tells only on which side of the number the result lay.

The nature of assay [1]: Inhibition of tubulin assembly assessed as concentration of tubulin required to produce assembly at 100 uM after 30 mins. The gist of the method: (§1)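 Purified tubulin (20 µM) incubated 30 min at 37 °C in GAB (3.4 M glycerol, 10 mM sodium phosphate, 1 mM EGTA, 1 mM GTP, pH 6.5) with 25 µM pironetin or docetaxel, 100 µM analogue, or DMSO vehicle. Critical concentration for assembly determined. Mean of five measurements ± SE.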

The test system of assay [2] is A2780. The assay is described as follows: Resistance index, ratio of IC50 for human compound-resistant A2780AD cells to IC50 for human compound-sensitive A2780 cells.
Assay [3] has as its system A549. The assay is described as follows: Induction of abberant mitosis in human A549 cells assessed as metaphase mitotic cells with type III mitotic spindles at 200 uM after 4 hrs relative to control. It is filed as functional, cell-based. In a few lines: (§2)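 A549 cells grown overnight on coverslips, then treated 4 h with ligand (50 nM or 200 µM) or DMSO vehicle. Cells permeabilized with Triton X-100 and fixed in 3.7% formaldehyde. Microtubules stained with DM1A anti-α-tubulin antibody and DNA with Hoechst 33342. Spindle and microtubule morphology examined by epifluorescence microscopy.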

Assay [4] relates to A549. The assay is described as follows: Cell cycle arrest in human A549 cells assessed as minimum concentration required to induce accumulation at G2/M phase after 20 hrs by propidium iodide staining-based flow cytometry. Type of assay: functional. In a few lines:
(§3)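 A549 cells (RPMI 1640, 10% FCS, glutamine, antibiotics) exposed 20 h to ligand or vehicle. Cells fixed, RNase-treated and stained with propidium iodide. DNA content read by flow cytometry. The lowest concentration giving maximal G2/M arrest is reported.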
For orientation: In flow cytometry, cells or beads pass a laser one at a time.

Assay [5] can be described thus: Displacement of pironetin from tubulin in cell-free system assessed as unbound pironetin concentration at 200 uM after 15 mins by HPLC method. In a few lines:
(§4)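 Tubulin (25 µM in GAB: 3.4 M glycerol, 10 mM sodium phosphate, 1 mM EGTA, 1 mM GTP, pH 6.5) preincubated 15 min at 37 °C with 200 µM analogue or DMSO. 30 µM pironetin then added for a further 15 min. Docetaxel (10 µM) added as internal standard. Unreacted pironetin extracted three times with CH2Cl2 and quantified by reverse-phase HPLC, UV at 230 nm. Mean of three measurements ± SE.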

Assay [6] in a line: Displacement of pironetin from tubulin in cell-free system assessed as bound pironetin concentration at 200 uM after 15 mins by HPLC method. In a few lines: as §4
Assay [7] can be described thus: Cytotoxicity against compound-resistant human A2780AD cells after 24 hrs by MTT assay. Type of assay: functional, cell-based. Conditions: A2780 ADR. In a few lines: (§5)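 MTT proliferation assay in ovarian carcinoma A2780 and P-glycoprotein-overexpressing A2780AD cells, grown in RPMI 1640 with 10% FCS, glutamine, antibiotics and 0.25 units/mL bovine insulin. IC50 (50% inhibition of proliferation) is the mean ± standard error of two independent experiments in duplicate. Relative resistance is IC50 in A2780AD divided by IC50 in A2780.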
In general terms: Tetrazolium dyes change colour on reduction, which living cells bring about.

Assay [8] relates to A549. As to the kind of experiment: Induction of abberant mitosis in human A549 cells assessed as metaphase mitotic cells with DNA forming a ring surrounding mono-aster of microtubule at 200 uM after 4 hrs relative to control. It is filed as functional, cell-based. The gist of the method:
as §2

Assay [9] concerns A2780. As to the kind of experiment: Cytotoxicity against compound-sensitive human A2780 cells after 24 hrs by MTT assay. It is filed as functional, cell-based. The following applies: A2780, 24 h. In a few lines:
as §5

Assay [10] deals with A549. The assay is described as follows: Induction of microtubule cytoskeleton depolymerization in human A549 cells at 200 uM after 4 hrs by immunofluorescence assay. Type of assay: cell-based.
Assay [11] has as its system A549. As to the kind of experiment: Induction of apoptosis in human A549 cells after 20 hrs. It is filed as functional, cell-based.
The nature of assay [12]: Inhibition of tubulin assembly assessed as concentration of tubulin required to produce assembly at 25 uM after 30 mins. The gist of the method: as §1
The subject of assay [13] is A549. The assay is described as follows: Cell cycle arrest in human A549 cells assessed accumulation at G2/M phase at 50 nM after 20 hrs by propidium iodide staining-based flow cytometry. Type of assay: functional. The gist of the method:
as §3

Assay [14] deals with A549. The assay is described as follows: Induction of microtubule cytoskeleton depolymerization in human A549 cells at 50 nM after 4 hrs by immunofluorescence assay. It is filed as cell-based. In a few lines:
as §2

Assay [15] is described as follows: Binding affinity to tubulin after 15 min. The gist of the method:
as §4

The test system of assay [16] is A549. The assay is described as follows: Induction of abberant mitosis in human A549 cells assessed as metaphase mitotic cells with type III mitotic spindles at 50 nM after 4 hrs relative to control. It is filed as functional, cell-based. In a few lines:
as §2

Assay [17] deals with A549. As to the kind of experiment: Induction of abberant mitosis in human A549 cells assessed as metaphase mitotic cells with DNA forming a ring surrounding mono-aster of microtubule at 50 nM after 4 hrs relative to control. Type of assay: functional, cell-based. The gist of the method:
as §2

As to `CCCCC[C@H](CCC[C@@H]1CC=CC(=O)O1)OC`, the Activity was 3.79 µM in assay [1], 50 µM in the assay with A549 [4], 15 µM in assay [5] and 10 µM in assay [6]. The “Ratio IC50” value in the assay with A2780 [2] turned out to be 1.42. The outcome with A549 [3], in the assay with A549 [8] and with A549 [10] was Active. The figures for the half-inhibitory concentration (IC50) (in [7]; with A2780 [9]) were 20.5 µM and 14.4 µM, respectively.

In the case of `CCCCC[C@@H](CCC[C@@H]1CC=CC(=O)O1)OC`, the Activity worked out at 3.75 µM in assay [1], 50 µM with A549 [4], 15 µM in assay [5] and 10 µM in [6]. Besides, the “Ratio IC50” value in the assay with A2780 [2] was determined as 0.77. For the same molecule, the results for the IC50 (in assay [7]; in the assay with A2780 [9]) were 11.5 µM and 14.9 µM, respectively. Moreover, in the assay on A549 [11], the outcome was inactive.

With `CCCCC[C@H](CCC[C@H]1CC=CC(=O)O1)OC`, the Activity amounted to 3.85 µM in assay [1], 50 µM in the assay on A549 [4], 15 µM in assay [5] and 10 µM in [6]. Further, the “Ratio IC50” value in the assay with A2780 [2] is 0.7. Besides, the result in the assay with A549 [3], with A549 [8] and in the assay on A549 [10] was Active. Also, the half-maximal inhibitory concentration (IC50) – broadly, the concentration needed to halve the response being measured – in [7] is 12.2 µM; in the assay with A2780 [9], 17.1 µM.

In the case of `CC(=O)O[C@@]12CO[C@@H]1C[C@H](O)[C@@]1(C)C(=O)[C@H](O)C3=C(C)[C@@H](OC(=O)[C@H](O)[C@@H](NC(=O)OC(C)(C)C)c4ccccc4)C[C@@](O)([C@@H](OC(=O)c4ccccc4)[C@H]21)C3(C)C`, the Activity in assay [12] was 0.4 µM.

As to `CCCCC[C@@H](C[C@H](O)C[C@@H]1CC=CC(=O)O1)OC`, the “Ratio IC50” value in the assay with A2780 [2] is listed as 0.74. The Activity amounted to 100 µM in the assay with A549 [4], 10 µM in [5] and 4 µM in assay [6]. For the same molecule, the concentration for half-maximal inhibition (IC50) in assay [7] came to 26.3 µM; in the assay on A2780 [9] it was 35.4 µM. For the same molecule, in the assay with A549 [11], the outcome was inactive.

For the molecule `CCCCC[C@@H](C[C@@H](O)C[C@@H]1CC=CC(=O)O1)OC`, the “Ratio IC50” value in the assay on A2780 [2] turned out to be 0.93. The result in the assay on A549 [3], in the assay with A549 [8] and in the assay on A549 [10] was Active. In the assay on A549 [4], the Activity came out at 200 µM. Besides, the IC50 in assay [7] was 46.3 µM; with A2780 [9] it was 49.4 µM. Besides, in the assay with A549 [11], the result was inactive.

As for `CCCCC[C@H](C[C@H](O)C[C@H]1CC=CC(=O)O1)OC`, the Activity in assay [1] was determined as 3.39 µM; with A549 [4] it was 100 µM; in [5] it was 10 µM; in assay [6], 4 µM. In the assay with A2780 [2], the “Ratio IC50” value was found to be 1.3. Moreover, the values for the IC50 (in [7]; with A2780 [9]) were 57.5 µM and 44 µM, respectively. The outcome with A549 [11] was inactive.

Take `CCCCC[C@H](C[C@H](O)C[C@@H]1CC=CC(=O)O1)OC`: in the assay on A2780 [2], the “Ratio IC50” value was 1.3. Also, the figures for the Activity (in the assay with A549 [4]; in [5]; in assay [6]) were 100 µM, 10 µM and 4 µM, respectively. For the same molecule, the IC50 turned out to be 30 µM in assay [7] and 22.9 µM in the assay with A2780 [9]. Besides, the result in the assay with A549 [11] was inactive.

Turning to `C/C=C/C[C@H](C)[C@@H](OC)[C@@H](C)[C@H](O)C[C@H]1OC(=O)C=C[C@H]1CC` [PIRONETIN], the outcome in the assay with A549 [13], in the assay with A549 [14], in the assay on A549 [16] and in the assay on A549 [17] was Active. The “Ratio IC50” value in the assay with A2780 [2] is 1. Also, the Activity was 23.4 µM in assay [15] and above 15 µM in assay [12]. For the same molecule, the half-inhibitory concentration (IC50) came to 0.003 µM in assay [7] and 0.0029 µM with A2780 [9]. Besides, the result with A549 [11] was inactive.

As for `CCCCC[C@H](C[C@@H](O)C[C@@H]1CC=CC(=O)O1)OC`, the “Ratio IC50” value in the assay on A2780 [2] is on record as 1.67. Also, the Activity with A549 [4] turned out to be 200 µM. Besides, the IC50 in assay [7] was 91.5 µM; with A2780 [9] it was 54.5 µM. The outcome with A549 [11] was inactive.

As for `CCCCC[C@@H](C[C@H](O)C[C@H]1CC=CC(=O)O1)OC`, the “Ratio IC50” value in the assay with A2780 [2] is recorded as 0.89. In addition, the Activity in the assay on A549 [4] worked out at 200 µM. The IC50 came out at 48 µM in assay [7] and 53.7 µM in the assay with A2780 [9]. In addition, in the assay with A549 [11], the outcome was inactive.

As for `CCCCC[C@@H](C[C@@H](O)C[C@H]1CC=CC(=O)O1)OC`, the “Ratio IC50” value in the assay on A2780 [2] is on record as 0.74. Also, the Activity with A549 [4] stood at 200 µM. For the same molecule, the concentration for half-maximal inhibition (IC50) in [7] turned out to be 25.2 µM; with A2780 [9], 33.7 µM. The outcome in the assay on A549 [11] was inactive.

For `CCCCC[C@@H](CCC[C@H]1CC=CC(=O)O1)OC`, the Activity in assay [1] was determined as 3.73 µM; in the assay on A549 [4], 50 µM. Also, in the assay on A2780 [2], the “Ratio IC50” value was found to be 0.45. Also, the result in the assay with A549 [3], in the assay on A549 [8] and in the assay with A549 [10] was Active. For the same molecule, the IC50 in assay [7] was 9 µM; in the assay with A2780 [9] it was 20.6 µM. Moreover, the result in the assay with A549 [11] was inactive.

For the molecule `CC(=O)O[C@H]1C(=O)[C@@]2(C)[C@H]([C@H](OC(=O)c3ccccc3)[C@]3(O)C[C@H](OC(=O)[C@H](O)[C@@H](NC(=O)c4ccccc4)c4ccccc4)C(C)=C1C3(C)C)[C@]1(OC(C)=O)CO[C@@H]1C[C@@H]2O` [PACLITAXEL], in the assay with A2780 [2], the “Ratio IC50” value came to 1157. Moreover, the IC50 was 0.949 µM in assay [7] and 0.00082 µM with A2780 [9].

Consider `CCCCC[C@H](C[C@@H](O)C[C@H]1CC=CC(=O)O1)OC`, for which the Activity in [1] was 3.44 µM; with A549 [4], 100 µM. In the assay with A2780 [2], the “Ratio IC50” value turned out to be 0.62. Further, the IC50 in assay [7] turned out to be 18.1 µM; in the assay on A2780 [9], 28.9 µM. The outcome in the assay on A549 [11] was inactive.
